From ChEMBL document CHEMBL4665627 (Eur J Med Chem, 2019)
Converted amounts (≈) assume the structure as drawn.

Key:
Format in all cases: functional
Pseudomonas aeruginosa [1] = test: Antibacterial activity against Pseudomonas aeruginosa assessed as inhibition of bacterial growth after 24 hrs by CLSI protocol based two fold serial dilution method
Outline: (§1)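 Two-fold serial broth dilution in 96-well plates following CLSI; MIC (mM) taken as the lowest concentration giving complete growth inhibition; MIC values from three independent experiments.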

Candida parapsilosis = test: Antifungal activity against Candida parapsilosis ATCC 22019 assessed as inhibition of fungal growth after 24 hrs by CLSI protocol based two fold serial dilution method; conditions: Lodderomyces parapsilosis; outline: as §1
Aspergillus fumigatus = test: Antifungal activity against Aspergillus fumigatus assessed as inhibition of fungal growth after 24 hrs by CLSI protocol based two fold serial dilution method; outline: as §1
Candida tropicalis = test: Antifungal activity against Candida tropicalis assessed as inhibition of fungal growth after 24 hrs by CLSI protocol based two fold serial dilution method; outline: as §1
Candida albicans [2] = test: Antifungal activity against Candida albicans ATCC 90023 assessed as inhibition of fungal growth after 24 hrs by CLSI protocol based two fold serial dilution method; outline: as §1
Candida albicans [3] = test: Antifungal activity against Candida albicans assessed as inhibition of fungal growth after 24 hrs by CLSI protocol based two fold serial dilution method; outline: as §1
Acinetobacter baumannii = test: Antibacterial activity against Acinetobacter baumannii assessed as inhibition of bacterial growth after 24 hrs by CLSI protocol based two fold serial dilution method; outline: as §1
Pseudomonas aeruginosa [4] = test: Antibacterial activity against Pseudomonas aeruginosa ATCC 27853 assessed as inhibition of bacterial growth after 24 hrs by CLSI protocol based two fold serial dilution method; outline: as §1
Escherichia coli [5] = test: Antibacterial activity against Escherichia coli ATCC 25922 assessed as inhibition of bacterial growth after 24 hrs by CLSI protocol based two fold serial dilution method; outline: as §1
Escherichia coli [6] = test: Antibacterial activity against Escherichia coli assessed as inhibition of bacterial growth after 24 hrs by CLSI protocol based two fold serial dilution method; outline: as §1
Klebsiella pneumoniae = test: Antibacterial activity against Klebsiella pneumoniae assessed as inhibition of bacterial growth after 24 hrs by CLSI protocol based two fold serial dilution method; outline: as §1
Staphylococcus aureus [7] = test: Antibacterial activity against Staphylococcus aureus ATCC 29213 assessed as inhibition of bacterial growth after 24 hrs by CLSI protocol based two fold serial dilution method
Staphylococcus aureus [8] = test: Antibacterial activity against Staphylococcus aureus ATCC 25923 assessed as inhibition of bacterial growth after 24 hrs by CLSI protocol based two fold serial dilution method; outline: as §1
Staphylococcus aureus [9] = test: Antibacterial activity against Staphylococcus aureus assessed as inhibition of bacterial growth after 24 hrs by CLSI protocol based two fold serial dilution method; outline: as §1
Enterococcus faecalis = test: Antibacterial activity against Enterococcus faecalis assessed as inhibition of bacterial growth after 24 hrs by CLSI protocol based two fold serial dilution method; outline: as §1
Staphylococcus aureus [10] = test: Antibacterial activity against methicillin-resistant Staphylococcus aureus N315 assessed as inhibition of bacterial growth after 24 hrs by CLSI protocol based two fold serial dilution method

| Compound | MIC (Pseudomonas aeruginosa [1]) [µM] | MIC (Candida parapsilosis) [µM] | MIC (Aspergillus fumigatus) [µM] | MIC (Candida tropicalis) [µM] | MIC (Candida albicans [2]) [µM] | MIC (Candida albicans [3]) [µM] | MIC (Acinetobacter baumannii) [µM] | MIC (Pseudomonas aeruginosa [4]) [µM] | MIC (Escherichia coli [5]) [µM] | MIC (Escherichia coli [6]) [µM] | MIC (Klebsiella pneumoniae) [µM] | MIC (Staphylococcus aureus [7]) [µM] | MIC (Staphylococcus aureus [8]) [µM] | MIC (Staphylococcus aureus [9]) [µM] | MIC (Enterococcus faecalis) [µM] | MIC (Staphylococcus aureus [10]) [µM] |
| --- | --- | --- | --- | --- | --- | --- | --- | --- | --- | --- | --- | --- | --- | --- | --- | --- |
| CCn1cc(-c2csc(N)n2)c(=O)c2cc(N3CCN(c4cc5c(cc4F)c(=O)c(-c4csc(N)n4)cn5CC)CC3)c(Cl)cc21 | 757 (≈ 513 µg/mL) | 757 (≈ 513 µg/mL) | 189 (≈ 128 µg/mL) | 757 (≈ 513 µg/mL) | 757 (≈ 513 µg/mL) | 757 (≈ 513 µg/mL) | 757 (≈ 513 µg/mL) | 757 (≈ 513 µg/mL) | 757 (≈ 513 µg/mL) | 189 (≈ 128 µg/mL) | 379 (≈ 257 µg/mL) | 757 (≈ 513 µg/mL) | 757 (≈ 513 µg/mL) | 757 (≈ 513 µg/mL) | 757 (≈ 513 µg/mL) | 757 (≈ 513 µg/mL) |
| C#CCN1CCN(c2cc3c(cc2F)c(=O)c(-c2csc(N)n2)cn3CC)CC1 | 19 (≈ 7.82 µg/mL) | 10 (≈ 4.12 µg/mL) | 19 (≈ 7.82 µg/mL) | 39 (≈ 16 µg/mL) | 19 (≈ 7.82 µg/mL) | 19 (≈ 7.82 µg/mL) | 19 (≈ 7.82 µg/mL) | 5 (≈ 2.06 µg/mL) | 19 (≈ 7.82 µg/mL) | 156 (≈ 64.2 µg/mL) | 10 (≈ 4.12 µg/mL) | 5 (≈ 2.06 µg/mL) | 39 (≈ 16 µg/mL) | 19 (≈ 7.82 µg/mL) | 19 (≈ 7.82 µg/mL) | 20 (≈ 8.23 µg/mL) |
| CCn1cc(-c2csc(N)n2)c(=O)c2cc(F)c(N3CCN(CC(=O)N(C(C)C)C(C)C)CC3)cc21 | 249 (≈ 128 µg/mL) | 996 (≈ 513 µg/mL) | 498 (≈ 256 µg/mL) | 498 (≈ 256 µg/mL) | 498 (≈ 256 µg/mL) | 996 (≈ 513 µg/mL) | 249 (≈ 128 µg/mL) | 249 (≈ 128 µg/mL) | 498 (≈ 256 µg/mL) | 498 (≈ 256 µg/mL) | 498 (≈ 256 µg/mL) | 249 (≈ 128 µg/mL) | 249 (≈ 128 µg/mL) | 62 (≈ 31.9 µg/mL) | 249 (≈ 128 µg/mL) | 124 (≈ 63.8 µg/mL) |
| CCn1cc(-c2csc(N)n2)c(=O)c2cc(F)c(N3CCN(CC(C)=O)CC3)cc21 | 597 (≈ 256 µg/mL) | 298 (≈ 128 µg/mL) | 597 (≈ 256 µg/mL) | 298 (≈ 128 µg/mL) | 37 (≈ 15.9 µg/mL) | 597 (≈ 256 µg/mL) | 298 (≈ 128 µg/mL) | 149 (≈ 64 µg/mL) | 298 (≈ 128 µg/mL) | 597 (≈ 256 µg/mL) | 37 (≈ 15.9 µg/mL) | 298 (≈ 128 µg/mL) | 19 (≈ 8.16 µg/mL) | 37 (≈ 15.9 µg/mL) | 149 (≈ 64 µg/mL) | 298 (≈ 128 µg/mL) |
| CCn1cc(-c2csc(N)n2)c(=O)c2cc(F)c(N3CCN(CC(C)O)CC3)cc21 (stereo not given) | 148 (≈ 63.9 µg/mL) | 148 (≈ 63.9 µg/mL) | 37 (≈ 16 µg/mL) | 297 (≈ 128 µg/mL) | 148 (≈ 63.9 µg/mL) | 148 (≈ 63.9 µg/mL) | 19 (≈ 8.2 µg/mL) | 5 (≈ 2.16 µg/mL) | 37 (≈ 16 µg/mL) | 594 (≈ 256 µg/mL) | 9 (≈ 3.88 µg/mL) | 148 (≈ 63.9 µg/mL) | 148 (≈ 63.9 µg/mL) | 37 (≈ 16 µg/mL) | 297 (≈ 128 µg/mL) | 148 (≈ 63.9 µg/mL) |
| CCOC(=O)CN1CCN(c2cc3c(=O)c(-c4csc(N)n4)cn(CC)c3cc2Cl)CC1 | 269 (≈ 128 µg/mL) | 135 (≈ 64.3 µg/mL) | 539 (≈ 257 µg/mL) | 135 (≈ 64.3 µg/mL) | 67 (≈ 31.9 µg/mL) | 269 (≈ 128 µg/mL) | 135 (≈ 64.3 µg/mL) | 269 (≈ 128 µg/mL) | 1080 (≈ 513 µg/mL) | 269 (≈ 128 µg/mL) | 67 (≈ 31.9 µg/mL) | 539 (≈ 257 µg/mL) | 135 (≈ 64.3 µg/mL) | 135 (≈ 64.3 µg/mL) | 539 (≈ 257 µg/mL) | 67 (≈ 31.9 µg/mL) |
| CCCCCCCCN1CCN(c2cc3c(cc2F)c(=O)c(-c2csc(N)n2)cn3CC)CC1 | 264 (≈ 128 µg/mL) | 264 (≈ 128 µg/mL) | 16 (≈ 7.77 µg/mL) | 264 (≈ 128 µg/mL) | 1060 (≈ 512 µg/mL) | 1060 (≈ 512 µg/mL) | 528 (≈ 256 µg/mL) | 264 (≈ 128 µg/mL) | 1060 (≈ 512 µg/mL) | 264 (≈ 128 µg/mL) | 264 (≈ 128 µg/mL) | 528 (≈ 256 µg/mL) | 264 (≈ 128 µg/mL) | 264 (≈ 128 µg/mL) | 528 (≈ 256 µg/mL) | 528 (≈ 256 µg/mL) |
| CCOC(=O)CN1CCN(c2cc3c(cc2F)c(=O)c(-c2csc(N)n2)cn3CC)CC1 | 139 (≈ 63.9 µg/mL) | 279 (≈ 128 µg/mL) | 558 (≈ 256 µg/mL) | 139 (≈ 63.9 µg/mL) | 70 (≈ 32.2 µg/mL) | 70 (≈ 32.2 µg/mL) | 35 (≈ 16.1 µg/mL) | 70 (≈ 32.2 µg/mL) | 558 (≈ 256 µg/mL) | 279 (≈ 128 µg/mL) | 139 (≈ 63.9 µg/mL) | 139 (≈ 63.9 µg/mL) | 17 (≈ 7.81 µg/mL) | 70 (≈ 32.2 µg/mL) | 279 (≈ 128 µg/mL) | 139 (≈ 63.9 µg/mL) |
| CCCCCCCCCCCCN1CCN(c2cc3c(cc2F)c(=O)c(-c2csc(N)n2)cn3CC)CC1 | 473 (≈ 256 µg/mL) | 473 (≈ 256 µg/mL) | 473 (≈ 256 µg/mL) | 236 (≈ 128 µg/mL) | 946 (≈ 513 µg/mL) | 473 (≈ 256 µg/mL) | 473 (≈ 256 µg/mL) | 473 (≈ 256 µg/mL) | 946 (≈ 513 µg/mL) | 473 (≈ 256 µg/mL) | 946 (≈ 513 µg/mL) | 946 (≈ 513 µg/mL) | 946 (≈ 513 µg/mL) | 473 (≈ 256 µg/mL) | 946 (≈ 513 µg/mL) | 946 (≈ 513 µg/mL) |
| CCn1cc(-c2csc(N)n2)c(=O)c2cc(F)c(N3CCN(C)CC3)cc21 | 331 (≈ 128 µg/mL) | 331 (≈ 128 µg/mL) | 331 (≈ 128 µg/mL) | 661 (≈ 256 µg/mL) | 165 (≈ 63.9 µg/mL) | 165 (≈ 63.9 µg/mL) | 331 (≈ 128 µg/mL) | 165 (≈ 63.9 µg/mL) | 165 (≈ 63.9 µg/mL) | 661 (≈ 256 µg/mL) | 83 (≈ 32.2 µg/mL) | 331 (≈ 128 µg/mL) | 41 (≈ 15.9 µg/mL) | 165 (≈ 63.9 µg/mL) | 331 (≈ 128 µg/mL) | 331 (≈ 128 µg/mL) |
